Data: ChEMBL document CHEMBL1139773, “New fluoro-diphenylchalcogen derivatives to explore the serotonin transporter by PET” (Bioorg Med Chem Lett, 2007)

What was measured:
Assay type in all cases: tissue-based
[1] = target: Sodium-dependent dopamine transporter (Rattus norvegicus, UniProt P23977); assay: Displacement of [3H]WIN-35428 from DAT in rat brain
In short: (§1)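 Competition binding in rat cortical and striatal brain homogenates, with tissue assignment per transporter not specified. Radioligands were [3H]WIN 35,428 for DAT, [3H]nisoxetine for NET and [3H]paroxetine for SERT. Ki values are means of two independent experiments, each run in triplicate; some entries come from a single experiment (n = 1, in triplicate).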

[2] = target: T1, Sodium-dependent serotonin transporter (Rattus norvegicus, UniProt P31652); assay: Displacement of [3H]paroxetine from SERT in rat brain; in short: as §1
[3] = target: T1, Sodium-dependent serotonin transporter; assay: Displacement of [3H]citalopram from SERT in rat brain
[4] = target: Norepinephrine transporter (Rattus norvegicus, UniProt Q9WTR4); assay: Displacement of [3H]nisoxetine from NET in rat brain; in short: as §1
Chain of Norepinephrine transporter (Q9WTR4 whole entry): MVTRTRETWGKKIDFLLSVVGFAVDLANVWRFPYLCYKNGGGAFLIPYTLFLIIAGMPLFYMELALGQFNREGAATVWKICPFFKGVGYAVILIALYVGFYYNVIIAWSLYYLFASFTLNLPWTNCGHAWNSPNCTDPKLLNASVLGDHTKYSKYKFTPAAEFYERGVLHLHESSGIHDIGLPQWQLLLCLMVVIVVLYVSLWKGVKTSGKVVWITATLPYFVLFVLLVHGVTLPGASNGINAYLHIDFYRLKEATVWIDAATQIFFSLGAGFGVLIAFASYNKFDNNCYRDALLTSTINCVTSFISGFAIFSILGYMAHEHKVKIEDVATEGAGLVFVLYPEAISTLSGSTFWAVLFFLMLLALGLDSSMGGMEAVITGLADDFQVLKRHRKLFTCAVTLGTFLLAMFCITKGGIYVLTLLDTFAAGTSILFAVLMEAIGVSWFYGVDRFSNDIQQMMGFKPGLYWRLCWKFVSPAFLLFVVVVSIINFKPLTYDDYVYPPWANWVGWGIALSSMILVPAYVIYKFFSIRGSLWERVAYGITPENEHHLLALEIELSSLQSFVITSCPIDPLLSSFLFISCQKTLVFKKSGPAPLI

T1 sequence (P31652 whole entry): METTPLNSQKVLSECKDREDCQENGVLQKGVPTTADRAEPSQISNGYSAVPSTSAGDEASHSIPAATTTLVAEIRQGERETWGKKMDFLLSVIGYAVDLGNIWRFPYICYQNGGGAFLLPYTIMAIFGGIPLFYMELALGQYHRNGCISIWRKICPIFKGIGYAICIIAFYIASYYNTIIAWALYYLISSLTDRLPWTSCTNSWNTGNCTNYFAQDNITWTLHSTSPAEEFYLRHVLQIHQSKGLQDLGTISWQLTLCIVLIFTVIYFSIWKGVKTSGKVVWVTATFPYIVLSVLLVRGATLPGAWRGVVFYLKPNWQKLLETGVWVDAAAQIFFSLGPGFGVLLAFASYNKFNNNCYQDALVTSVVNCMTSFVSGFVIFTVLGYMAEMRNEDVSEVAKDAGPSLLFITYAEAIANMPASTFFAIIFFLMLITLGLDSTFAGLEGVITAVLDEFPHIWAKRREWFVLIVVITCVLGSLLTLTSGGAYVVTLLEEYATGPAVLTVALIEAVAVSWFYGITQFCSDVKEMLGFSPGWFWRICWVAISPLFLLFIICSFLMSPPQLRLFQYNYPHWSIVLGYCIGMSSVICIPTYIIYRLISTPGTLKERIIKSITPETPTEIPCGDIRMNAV
Chain of Sodium-dependent dopamine transporter (P23977 whole entry): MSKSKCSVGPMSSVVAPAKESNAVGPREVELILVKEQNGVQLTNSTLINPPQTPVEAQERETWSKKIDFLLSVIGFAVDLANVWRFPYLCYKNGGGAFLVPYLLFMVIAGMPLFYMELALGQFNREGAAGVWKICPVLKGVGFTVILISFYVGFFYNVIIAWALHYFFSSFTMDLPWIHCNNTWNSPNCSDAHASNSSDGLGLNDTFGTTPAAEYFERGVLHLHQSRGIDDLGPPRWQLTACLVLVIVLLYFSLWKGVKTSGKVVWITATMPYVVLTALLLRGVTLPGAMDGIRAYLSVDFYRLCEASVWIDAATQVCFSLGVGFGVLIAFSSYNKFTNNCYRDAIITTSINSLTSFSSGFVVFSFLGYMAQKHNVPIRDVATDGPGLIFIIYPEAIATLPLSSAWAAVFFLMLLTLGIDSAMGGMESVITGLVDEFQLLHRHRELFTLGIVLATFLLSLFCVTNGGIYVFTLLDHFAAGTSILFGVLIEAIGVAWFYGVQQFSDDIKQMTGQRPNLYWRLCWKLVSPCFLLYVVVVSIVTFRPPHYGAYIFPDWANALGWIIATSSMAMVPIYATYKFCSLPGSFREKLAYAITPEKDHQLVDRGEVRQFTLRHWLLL

| Ki [1] [µM] | Ki [2] [µM] | Ki [3] [µM] | Ki [4] [µM] | SMILES |
| --- | --- | --- | --- | --- |
| 4.16 | 0.00062 | – | – | Cc1ccc(Sc2ccccc2CN(C)C)c(N)c1 |
| 2.53 | – | 0.00206 | 2.74 | CN(C)Cc1cc(Cl)ccc1Oc1ccc(F)cc1N |
| 3.65 | 0.00027 | – | 1.04 | Cc1ccc(Sc2ccc(F)cc2CN(C)C)c(N)c1 |
| 1.84 | 0.00035 | – | 0.919 | CN(C)Cc1cc(F)ccc1Sc1ccc(Cl)cc1N |
| 68.3 | 0.00291 | – | 5.55 | CN(C)Cc1cc(F)ccc1Oc1ccc(C#N)cc1N |
| 14.1 | – | 0.00028 | 17.9 | CN(C)Cc1cc(F)ccc1Sc1ccc(C#N)cc1N |
| 2.79 | 0.00701 | – | 0.518 | Cc1ccc(Oc2ccc(F)cc2CN(C)C)c(N)c1 |
| 4.36 | 0.0134 | – | 1.08 | CN(C)Cc1ccccc1Oc1ccc(F)cc1N |
